Experiments:
A375 = test: Cancer cell proliferation assay; type: cell-based; conditions: Homo sapiens, A-375, 72 h, read-out: IC50, cell proliferation
C-Kit = C-Kit (Homo sapiens, UniProt P10721); test: KINOMEscan competition kinase binding assay
KDR, FLT3, and C-Kit = test: KINOMEscan IC50 compared with sunitinib; type: binding, human
BxPC-3 = test: Cancer cell proliferation assay; type: cell-based; conditions: Homo sapiens, BXPC-3, 72 h, read-out: IC50, cell proliferation
[1] = system: choroidal neovascularization; test: Matrigel-induced choroidal neovascularization model; type: in vivo; conditions: rat, days 10-20 after Matrigel injection, n = 6
Outline: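 Rats anesthetized with ketamine (40 mg/kg IP) and xylazine (6 mg/kg IP), then given a subretinal injection of 1.2 μL Matrigel diluted 3:1 with PBS. Test compound at 10 or 30 mg/kg on days 10–20 after injection; controls untreated. Rats perfused with PBS, DiI and 4% paraformaldehyde. Eyes cut in 100 μm serial sections and viewed by confocal microscopy. CNV area = summed section width × thickness. Mean ± SD; ANOVA/t test.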

786-O = test: Cancer cell proliferation assay; type: cell-based; conditions: Homo sapiens, 786-0, 72 h, read-out: IC50, cell proliferation
[2] = system: VEGF165-induced Primary HUVECs; test: VEGF165-induced HUVEC proliferation; type: cell-based; conditions: Homo sapiens, 72 h, read-out: IC50, cell proliferation
HCT-116 = test: Cancer cell proliferation assay; type: cell-based; conditions: Homo sapiens, HCT-116, 72 h, read-out: IC50, cell proliferation
ABCG2 = conditions: cited from earlier work
PDGFRβ = PDGFRβ (Homo sapiens, UniProt P09619); test: KINOMEscan competition kinase binding assay
PDGFRβ, sequence (P09619 33-1106): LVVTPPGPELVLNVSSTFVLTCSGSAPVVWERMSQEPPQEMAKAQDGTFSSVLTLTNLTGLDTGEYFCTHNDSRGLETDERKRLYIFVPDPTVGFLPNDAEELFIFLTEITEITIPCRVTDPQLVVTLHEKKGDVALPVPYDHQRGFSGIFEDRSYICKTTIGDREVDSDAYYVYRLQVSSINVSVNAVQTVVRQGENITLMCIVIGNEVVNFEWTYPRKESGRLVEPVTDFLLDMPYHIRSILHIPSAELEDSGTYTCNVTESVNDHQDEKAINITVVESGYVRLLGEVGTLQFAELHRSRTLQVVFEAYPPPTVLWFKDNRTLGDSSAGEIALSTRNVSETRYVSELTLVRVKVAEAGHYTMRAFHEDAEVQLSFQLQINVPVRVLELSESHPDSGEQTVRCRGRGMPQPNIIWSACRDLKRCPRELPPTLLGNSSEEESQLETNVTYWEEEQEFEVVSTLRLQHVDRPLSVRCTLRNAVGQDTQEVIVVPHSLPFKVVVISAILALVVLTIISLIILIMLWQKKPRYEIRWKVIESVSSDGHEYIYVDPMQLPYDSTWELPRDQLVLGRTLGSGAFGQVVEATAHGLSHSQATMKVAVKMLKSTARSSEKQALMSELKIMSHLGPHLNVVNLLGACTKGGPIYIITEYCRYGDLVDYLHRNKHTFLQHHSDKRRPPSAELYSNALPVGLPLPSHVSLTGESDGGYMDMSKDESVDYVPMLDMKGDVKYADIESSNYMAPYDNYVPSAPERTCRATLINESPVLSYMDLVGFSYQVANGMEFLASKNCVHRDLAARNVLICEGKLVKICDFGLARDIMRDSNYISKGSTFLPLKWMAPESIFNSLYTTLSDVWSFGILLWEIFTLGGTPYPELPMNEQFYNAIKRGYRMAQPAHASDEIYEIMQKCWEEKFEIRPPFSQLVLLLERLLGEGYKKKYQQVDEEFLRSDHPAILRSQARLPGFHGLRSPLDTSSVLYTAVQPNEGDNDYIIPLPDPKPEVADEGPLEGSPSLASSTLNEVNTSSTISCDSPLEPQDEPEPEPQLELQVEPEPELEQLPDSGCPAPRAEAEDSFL

[3] = system: VEGF165-induced HUVEC cell lines; test: VEGF165-induced HUVEC proliferation; type: cell-based; conditions: Homo sapiens, 72 h, read-out: IC50, cell proliferation
HT-29 xenograft tumors = test: Mouse xenograft tumor growth; type: in vivo; conditions: HT-29-cell-derived xenograft models; oral
Outline: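 Two-step HT-29 xenograft in BALB/c nude mice. First, 5 × 10⁶ cells injected subcutaneously and grown to 100–300 mm³. Tumors then excised, minced into 1 mm³ pieces and implanted in the flank of new mice, then grown to 100–300 mm³. […] Oral dosing for 3–4 weeks. Percent tumor growth inhibition calculated. Study repeated once.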

MV-4-11 xenograft tumors = test: Mouse xenograft tumor growth; type: in vivo; conditions: oral
Outline: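 Male athymic BALB/c nude mice, 6 weeks old, injected subcutaneously with 5 × 10⁶ MV-4-11 cells in the flank next to the right forelimb. […] Oral dosing at various doses for 3–4 weeks. Percent tumor growth inhibition calculated. Study repeated twice. Mean ± SD; ANOVA/t test.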

FLT3 = FLT3 (Homo sapiens, UniProt P36888); test: KINOMEscan competition kinase binding assay
FLT3, sequence (P36888 27-993): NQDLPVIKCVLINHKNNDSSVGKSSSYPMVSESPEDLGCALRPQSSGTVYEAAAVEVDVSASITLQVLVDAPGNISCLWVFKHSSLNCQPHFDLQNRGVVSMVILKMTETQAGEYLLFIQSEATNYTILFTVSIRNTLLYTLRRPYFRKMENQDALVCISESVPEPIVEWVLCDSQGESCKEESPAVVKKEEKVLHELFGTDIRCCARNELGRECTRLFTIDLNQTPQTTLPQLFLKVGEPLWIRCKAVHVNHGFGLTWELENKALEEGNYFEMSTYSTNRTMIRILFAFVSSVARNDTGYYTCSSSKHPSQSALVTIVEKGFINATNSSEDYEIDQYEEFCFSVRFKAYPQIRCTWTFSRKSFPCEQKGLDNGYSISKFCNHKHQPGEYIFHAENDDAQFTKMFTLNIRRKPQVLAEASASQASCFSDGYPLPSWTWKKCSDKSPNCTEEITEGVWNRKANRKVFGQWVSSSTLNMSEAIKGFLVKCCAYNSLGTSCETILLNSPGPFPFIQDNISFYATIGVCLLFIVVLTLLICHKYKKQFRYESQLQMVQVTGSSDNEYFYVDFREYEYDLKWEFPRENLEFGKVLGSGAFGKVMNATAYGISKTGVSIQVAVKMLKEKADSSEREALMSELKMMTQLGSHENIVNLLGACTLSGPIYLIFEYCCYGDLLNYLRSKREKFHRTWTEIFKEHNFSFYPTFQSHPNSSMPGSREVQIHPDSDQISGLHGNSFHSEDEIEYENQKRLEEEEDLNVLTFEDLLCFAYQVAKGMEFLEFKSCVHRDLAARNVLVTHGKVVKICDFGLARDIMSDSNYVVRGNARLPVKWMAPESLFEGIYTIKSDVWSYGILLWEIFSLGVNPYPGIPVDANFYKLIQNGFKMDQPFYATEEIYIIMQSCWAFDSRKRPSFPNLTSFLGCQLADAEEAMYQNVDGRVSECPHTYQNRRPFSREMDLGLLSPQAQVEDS

HT-29 = test: Cancer cell proliferation assay; type: cell-based; conditions: Homo sapiens, HT-29, 72 h, read-out: IC50, cell proliferation
MV-4-11 = test: Cancer cell proliferation assay; type: cell-based; conditions: Homo sapiens, MV4-11, 72 h, read-out: IC50, cell proliferation
[4] = compared with other TKIs; cited from earlier work
CNV lesions = conditions: laser-induced CNV rat model; oral administration; cited from earlier work
Primary HUVECs [5] = test: HUVEC proliferation without VEGF165; type: cell-based; conditions: Homo sapiens, 72 h, read-out: IC50, cell proliferation
Outline: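 HUVECs grown in F-12 with 10% FBS, 18 U/mL heparin and 30 μg/mL ECGS. Seeded at 10,000 cells/well in triplicate and left to adhere overnight, then starved 24 h in 0.1% FBS. Test compound at 0.8, 3, 11.8, 46.8 and […] in 0.1% FBS, with no VEGF165 added. MTS absorbance read at 490 nm after 72 h. IC50 = concentration halving absorbance versus control.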

[6] = system: microvessel density (CD31); test: Microvessel density by CD31 immunofluorescent staining in xenograft models; type: in vivo, mouse; conditions: for microvessel density (MVD), CD31 staining: mouse xenograft models
Outline: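 Xenograft tumor paraffin sections (8 μm) rehydrated and treated 30 min in Tris/EDTA, then blocked with PBS/0.3% Triton X. Primary rabbit anti-mouse CD31 (1:100) at 4°C overnight. Secondary Alexa Fluor 488 goat anti-rabbit IgG (1:50) for 2 h. MVD quantified from fluorescence images: five slides, four ×200 fields each.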

Primary HUVECs [7] = test: In vitro HUVEC tube formation assay; type: cell-based, human; conditions: at both 50 and 100 nM; VEGF165 30 ng/mL, 3 h
A549 xenograft tumors = test: Mouse xenograft tumor growth; type: in vivo; conditions: dose-dependent (abstract only)
[8] = system: KDR phosphorylation of HUVECs; test: VEGF-induced KDR phosphorylation of HUVECs; type: cell-based, human; conditions: Figure S1
[9] = Body weight and tolerability in xenograft mice; type: in vivo, mouse
A549 = test: Cancer cell proliferation assay; type: cell-based; conditions: Homo sapiens, A549, 72 h, read-out: IC50, cell proliferation

C-Kit, sequence (P10721 26-976): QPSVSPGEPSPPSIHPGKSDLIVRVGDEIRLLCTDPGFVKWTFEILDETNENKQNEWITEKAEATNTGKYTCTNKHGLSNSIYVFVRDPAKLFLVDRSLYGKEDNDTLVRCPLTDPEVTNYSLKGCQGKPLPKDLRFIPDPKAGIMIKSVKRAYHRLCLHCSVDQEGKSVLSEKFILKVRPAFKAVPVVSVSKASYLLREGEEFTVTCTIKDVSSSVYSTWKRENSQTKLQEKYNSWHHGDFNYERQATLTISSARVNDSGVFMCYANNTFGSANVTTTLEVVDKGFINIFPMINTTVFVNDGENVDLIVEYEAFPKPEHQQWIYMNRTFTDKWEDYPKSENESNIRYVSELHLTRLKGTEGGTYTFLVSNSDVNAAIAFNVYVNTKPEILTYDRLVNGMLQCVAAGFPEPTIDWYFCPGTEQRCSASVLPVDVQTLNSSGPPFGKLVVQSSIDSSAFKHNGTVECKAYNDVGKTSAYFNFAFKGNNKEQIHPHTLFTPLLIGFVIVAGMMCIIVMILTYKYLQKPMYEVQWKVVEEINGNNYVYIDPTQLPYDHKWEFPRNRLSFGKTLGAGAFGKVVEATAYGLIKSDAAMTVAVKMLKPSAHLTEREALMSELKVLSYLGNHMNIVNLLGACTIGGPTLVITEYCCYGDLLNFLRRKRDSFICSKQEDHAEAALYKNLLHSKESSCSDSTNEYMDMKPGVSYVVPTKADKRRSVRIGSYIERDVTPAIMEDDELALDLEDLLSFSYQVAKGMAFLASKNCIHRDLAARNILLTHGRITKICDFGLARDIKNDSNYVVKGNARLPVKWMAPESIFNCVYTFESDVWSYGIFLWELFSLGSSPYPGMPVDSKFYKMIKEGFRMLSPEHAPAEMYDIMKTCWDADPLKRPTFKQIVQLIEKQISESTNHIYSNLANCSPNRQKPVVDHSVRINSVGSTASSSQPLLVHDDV

Structure (SMILES) | IC50 (A375) | IC50 (BxPC-3) | IC50 (786-O) | IC50 [2] | IC50 (HCT-116) | IC50 [3] | IC50 (HT-29) | IC50 (MV-4-11) | IC50 (Primary HUVECs [5]) | microvessel density (MVD), CD31 staining [6] | IC50 (A549) | other results
Cc1[nH]c(/C=C2\C(=O)Nc3ccc(F)cc32)c(C)c1C(=O)N[C@H]1CCN(C(=O)N(C)C)C1 [Vorolanib] | > 9000 nM | > 9000 nM | > 9000 nM | 92.4 nM | > 9000 nM | 64.1 nM | > 9000 nM | 140 nM | > 2000 nM | suppressed the MVD of the mouse in a dose-dependent manner | > 9000 nM | IC50 (C-Kit): 0.14 nM; IC50 fold lower than those of sunitinib (KDR, FLT3, and C-Kit): 4.7- to 15.4 fold; CNV area ([1]; 10 mg/kg): 493.58 ± 317.17 × 10^3 μm^2; CNV area ([1]; 30 mg/kg): 357.70 ± 276.97 × 10^3 μm^2; drug efflux function of ABCG2 (ABCG2): inhibition of the drug efflux function of ABCG2; IC50 (PDGFRβ): 0.13 nM; efficacious dose (HT-29 xenograft tumors): 40–160 mg/kg bid; tumor growth inhibition (MV-4-11 xenograft tumors; 10 mg/kg bid): began to show significant inhibition; tumor regression (MV-4-11 xenograft tumors; 80 mg/kg bid): tumors completely disappeared; IC50 (FLT3): 0.63 nM; half-life [4]: shorter half-life; tissue accumulation [4]: limited tissue accumulation; CNV lesions (CNV lesions): could reduce CNV lesions; microvessel density (MVD) inhibitory activity ([6]; high-dose vorolanib 160 mg/kg twice daily [bid]): comparable with sunitinib; VEGF165-induced tube formation of HUVECs (Primary HUVECs [7]): inhibited the VEGF165-induced tube formation of HUVECs, in vitro, with inhibitory strengths comparable with that of sunitinib; tumor growth (A549 xenograft tumors): inhibited tumor growth; VEGF-induced KDR phosphorylation of HUVECs [8]: inhibited the VEGF-induced KDR phosphorylation of HUVECs; body weight loss / toxicity ([9]; orally administered vorolanib): no obvious body weight loss or other significant toxicity observed
CN[C@@H]1C[C@H]2O[C@@](C)([C@@H]1OC)n1c3ccccc3c3c4c(c5c6ccccc6n2c5c31)C(=O)NC4 [Staurosporine, reference compound] |  |  |  |  |  |  |  |  | 8.12 nM |  |  | 
CCN(CC)CCNC(=O)c1c(C)[nH]c(/C=C2\C(=O)Nc3ccc(F)cc32)c1C [Sunitinib, reference compound] | 2880 nM | 4960 nM | 6040 nM | 12.6 nM | 2520 nM | 39.8 nM | 4420 nM | 14.8 nM |  | significantly inhibited | 4430 nM | body weight loss ([9]; 40 mg/kg qd): severe body weight loss
